Compounds with a hit are over-represented: about 5% of the library has one in this group of screens.
T cruzi repl = T. cruzi replication inhibition; T. cruzi beta-gal in NIH3T3, luminescence, 90 h; inhibition, % (no concentration beside the values); 1.4% of 300,000 active;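 active means mean inhibition across valid replicates above about 55%, limit read from the data; inconclusive means mean below that limit but half or more replicates reach it; inactive means mean below it, under half of replicates reach it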;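 further: signal also drops with host cell toxicity which is not excluded here; 0% = plate median of DMSO wells and 100% = zero luminescence signal; higher percent means less beta-gal luminescence so fewer parasites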
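Material: NIH/3T3 host cells with β-galactosidase reporter T. cruzi; Input: 5,000 host fibroblasts per well; Medium: DMEM, 2% fetal bovine serum; Compound: 50 nL DMSO compound solution per well; Schedule: 3 h host attachment, then at least 90 h co-culture; Detection: luminescent β-galactosidase signal after 60 min lysis.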
Mdm2-MdmX inh = inhibitors of human Mdm2/MdmX interaction | O15151+Q00987 | SaOS-2 split-luciferase Mdm2/MdmX complementation, luminescence | inhibition, % at 8 µM | 3% of 330,000 active | AID 485346;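 active means inhibition of at least 50% at 8 µM in the primary screen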
Target sequence (O15151 whole entry, looked up): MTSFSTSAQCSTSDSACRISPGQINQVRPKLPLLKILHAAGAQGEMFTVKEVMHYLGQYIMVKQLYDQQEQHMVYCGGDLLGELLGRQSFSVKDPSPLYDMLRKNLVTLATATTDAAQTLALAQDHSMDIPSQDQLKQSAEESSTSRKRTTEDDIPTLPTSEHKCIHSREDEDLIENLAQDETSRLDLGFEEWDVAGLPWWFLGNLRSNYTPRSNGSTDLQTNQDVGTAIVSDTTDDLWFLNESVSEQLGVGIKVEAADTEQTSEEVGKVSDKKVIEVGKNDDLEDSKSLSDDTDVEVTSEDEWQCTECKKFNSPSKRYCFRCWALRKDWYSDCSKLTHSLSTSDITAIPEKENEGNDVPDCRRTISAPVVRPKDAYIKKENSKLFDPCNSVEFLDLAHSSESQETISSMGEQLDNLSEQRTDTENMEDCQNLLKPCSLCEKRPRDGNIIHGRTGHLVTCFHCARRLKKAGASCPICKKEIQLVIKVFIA
Target sequence (Q00987 whole entry, looked up): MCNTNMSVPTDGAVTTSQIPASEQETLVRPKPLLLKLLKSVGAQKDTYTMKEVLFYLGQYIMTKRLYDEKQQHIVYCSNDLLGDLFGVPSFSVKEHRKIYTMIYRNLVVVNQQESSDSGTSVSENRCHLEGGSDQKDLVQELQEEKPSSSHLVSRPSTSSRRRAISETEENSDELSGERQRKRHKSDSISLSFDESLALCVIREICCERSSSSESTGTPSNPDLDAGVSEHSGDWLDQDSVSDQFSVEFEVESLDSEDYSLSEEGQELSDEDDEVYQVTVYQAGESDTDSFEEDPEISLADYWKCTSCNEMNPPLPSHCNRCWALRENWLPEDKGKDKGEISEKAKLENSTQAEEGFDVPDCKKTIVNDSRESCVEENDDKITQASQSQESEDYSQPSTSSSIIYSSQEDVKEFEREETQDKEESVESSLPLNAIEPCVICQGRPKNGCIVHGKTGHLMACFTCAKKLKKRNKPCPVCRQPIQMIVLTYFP
UPR CHOP act = apoptotic UPR (CHOP) activation | CHO-CHOP luciferase reporter, luminescence; percent of tunicamycin response over DMSO baseline | activation, % at 10 µM | 0.34% of 330,000 active;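 active means at 10 µM dose, activation of 40% or more, normalized to positive control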;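 further: 100% = tunicamycin at 10 µg/mL and 0% = DMSO alone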
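System: CHO-CHOP luciferase reporter cell line | Buffer or medium: F12 medium containing 10% fetal bovine serum | Doses: One dose, 10 µM in 0.5% DMSO | Times: 6 h compound exposure at 37 °C after overnight seeding | Signal: Luciferase luminescence | Read-out: % activation vs tunicamycin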
UPR XBP1 act = activators of adaptive arm of unfolded protein response (XBP1); CHO-XBP1 luciferase reporter, IRE1-XBP1 UPR activation, luminescence; percent of tunicamycin response, DMSO as zero; activation, % at 20 µM; 0.33% of 330,000 active; AID 463104;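 active means versus positive control, 20 µM dose yields 30% or more activation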;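 further: 100% = tunicamycin at 10 µg/mL and 0% = DMSO only wells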
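Material: CHO-XBP1 cells stably carrying IRE1-XBP1-driven luciferase reporter / Amount: 1000 cells per well / Compound: 20 µM, 1% DMSO / Times: 6 h treatment, 37 °C / Detection: luciferase luminescence / Measure: % activation of reporter signal versus tunicamycin and DMSO controls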
Beta cell apopt = beta cell apoptosis inhibition | INS-1E cytokine-induced death, ATP luminescence, 48 h; percent of positive-control rescue, neutral wells zero | AID 435005 | 0.8% of 300,000 active | protection from apoptosis, % (no concentration beside the values);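 active means Every replicate reaches about 75%, or at least half do and their mean reaches it too, limit read from the data; inconclusive means At least half of replicates reach the limit but their mean does not; inactive means Under half of replicates reach the limit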;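 further: 0% = cytokine-treated negative control wells and 100% = positive control rescue; higher means more ATP so stronger rescue from cytokine killing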
CSC inhib = cancer stem cell inhibition; AID 2717; inhibition, % at 7.5 µM; cancer stem cell-like cells viability, luminescence; 1.1% of 300,000 active; in the data active means inhibition above about 75%; inconclusive means no clear call, values can overlap the other calls; tested in HMLE shEcad cells
Mdm2 MdmX conf = confirmation of human Mdm2/MdmX interaction inhibitors | shares compounds with Mdm2-MdmX inh | Mdm2-MdmX binding, luminescent assay | inhibition, % at 8 µM | 55% of 10,000 active; in the data active means inhibition above about 40%
Full FLuc ctr = full-length luciferase inhibition in Mdm2/MdmX counter-screen; shares compounds with Mdm2-MdmX inh; SaOS-2 full-length luciferase counterscreen, luminescence; inhibition, % at 8 µM; 77% of 6,200 active;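 active means mean inhibition at 8 µM reaching about 37%, which flags the compound as non-specific, limit read from the data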;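 further: p53-null SaOS-2 cells with luciferase driven by a doxycycline-inducible promoter; compound on cells about two nights before reading with doxycycline added after day one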
Starred values were filed as active, the others as inactive; ? = inconclusive; . = no result shown.

SMILES	T cruzi repl	Mdm2-MdmX inh	UPR CHOP act	UPR XBP1 act	Beta cell apopt	CSC inhib	Mdm2 MdmX conf	Full FLuc ctr
CN(C)CCN(C(=O)/C=C/c1cccs1)c1nc2ccc(Br)cc2s1	27.9	27.1	0.8	1.2	7.0	20.1	.	.
O=C(Nc1cccc(Cl)c1)O/N=C\c1ccncc1	-2.6	15.1	-0.4	-2.4	-6.9	-4.8	.	.
CCCCN(C)CCNC(=O)c1cc(-c2cccnc2)nc2ccc(S(=O)(=O)N3CCC(C)CC3)cc12	11.7	96.0*	2.0	4.6	0.2	-1.2	26.4	.
Cc1ccc(NC(=O)Nc2nc3ccc(S(C)(=O)=O)cc3s2)cc1	.	14.4	9.3	5.2	.	.	.	.
O=C(Nc1ccc(Cl)c(S(=O)(=O)N2CCOCC2)c1)c1n[nH]c(=O)c2ccccc12	.	59.6*	6.2	2.5	-2.7	.	-13.3	.
Cc1c(C(=O)Nc2ccc(S(=O)(=O)N(C)C3CCN(C)CC3)cc2)oc2ccccc12	.	91.7*	1.9	3.5	-1.8	1.2	34.5	.
CCc1ccc(NC(=O)CSc2nnc(CNC(=O)c3cccs3)o2)cc1	-12.1	-10.0	1.5	-0.7	1.4	-10.0	.	.
COc1cccc(NC(=O)CSc2nc3c(sc4ccccc43)c(=O)n2CCCN2CCCC2)c1	-3.0	88.9*	6.3	4.7	-4.1	6.9	26.1	.
COc1ccc(-c2nc3cnccn3c2Nc2ccc3c(c2)OCO3)cc1	14.8	53.4*	2.8	-0.8	1.8	-9.9	6.5	.
COc1cc(/C=C/[N+](=O)[O-])ccc1OCc1cccc(C(=O)O)c1	-25.7	55.2*	-7.9	-9.1	.	.	47.0*	35.1
Cc1ccc(C2(c3ccc(C)cc3)CC2C(=O)NC(C)C)cc1 (stereo not drawn)	-9.0	-9.1	0.2	-1.4	4.1	15.4	.	.
Cc1ccc(C(=O)N/N=C/c2ccc(-c3cccc(C(F)(F)F)c3)o2)cn1	2.6	58.2*	3.2	10.2	16.1	44.0	53.0*	49.6*
CCc1nnc(NC(=O)CSCc2cc(=O)n3ccsc3n2)s1	-8.0	3.6	-0.3	-3.9	-5.4	-15.5	.	.
N#C/C(=C(/O)COC(=O)CSc1ccc2ccccc2c1)c1nc2ccccc2[nH]1	-11.9	51.3*	-1.0	0.9	-2.9	-1.5	1.1	.
C/C(=N\NC(=O)COc1ccccc1-c1ccccc1)c1ccc(O)cc1O	77.4*	64.0*	2.2	0.9	80.8*	37.4	46.6*	37.2*
O=C(CSc1nnc(CNc2ccc(F)cc2)o1)c1ccccc1	-1.7	-10.8	-0.6	0.9	-11.4	-13.7	.	.
COc1ccc(/C=C2\SC(=S)N(NC(=O)c3csc4c3CCCC4)C2=O)cc1	-5.0	16.0	-0.9	-1.4	-11.2	41.1	.	.
Cc1ccc(-c2cn3cccnc3n2)cc1NC(=O)c1ccc(Br)o1	-8.1	13.8	0.2	-1.6	-0.8	-4.5	.	.
CCCCCCCCCCCCCCCC[n+]1cccc(C(=O)N(CC)CC)c1	43.8	77.1*	0.0	-1.2	90.7*	142.8*	66.5*	17.8
COc1ccc(CN(C(=O)CSc2nnc(-c3c[nH]c4ccccc34)o2)c2ccc(F)cc2)cc1OC	50.6	66.1*	6.7	-5.2	-17.4	65.9	74.0*	70.3*
Cc1ccc(S(=O)(=O)Nc2cccc3c2O[C@H](CN(C)C(=O)Nc2cccc4ccccc24)[C@H](C)CN([C@H](C)CO)C3=O)cc1	.	14.7	2.9	0.9	-0.7	-10.4	.	.
COc1ccc(OCC(=O)Nc2ccccc2-c2ccccc2)cc1	23.6	52.7*	1.5	2.4	.	52.8	59.4*	62.1*
COc1ccc(OC)c(/C=N\NC(=O)c2ccc(-c3ccccc3)cc2)c1	.	4.4	1.2	-2.1	0.2	-2.3	.	.
O=[N+]([O-])c1ccc(-c2ccc(/C=N/Nc3nc(N4CCCC4)nc(N4CCCC4)n3)o2)cc1	42.4	92.8*	11.8	4.9	5.4	-14.0	66.7*	49.3*
C[C@H](CO)N1C[C@H](C)[C@@H](CN(C)C(=O)Nc2ccc(C(F)(F)F)cc2)Oc2ccc(NC(=O)Nc3ccc(C(F)(F)F)cc3)cc2C1=O	.	64.6*	0.1	-3.0	-25.3	.	-21.1	.
SMILES	T cruzi repl	Mdm2-MdmX inh	UPR CHOP act	UPR XBP1 act	Beta cell apopt	CSC inhib	Mdm2 MdmX conf	Full FLuc ctr
O=C(CCCOc1ccc(Cl)cc1Cl)N/N=C/c1ccccc1O	-0.4	75.6*	0.1	0.8	-4.5	168.1*	81.5*	22.0
COc1cccc(/C=N/NC(=O)C(=O)Nc2ccccc2OC(F)(F)C(F)F)c1O	-3.0	61.5*	-0.1	-2.6	82.5*	108.4*	74.8*	21.8
COc1ccc(Br)cc1CN1CCN(C(=O)c2ccco2)CC1	4.0	-24.1	2.0	-5.7	-2.7	-14.5	.	.
C/C(=N\Nc1cc(C)nc(-c2ccccc2O)n1)c1ccccc1O	34.8	89.4*	3.7	20.2	-1.7	80.4*	82.0*	40.9*
COc1ccc(-n2nc(C(=O)NCC(=O)NC(C)C)c3ccccc3c2=O)cc1Cl	-7.6	8.7	0.4	-1.8	4.9	2.2	.	.
CCN1C(=O)c2cccc3c(S(=O)(=O)Nc4nc(C)cs4)ccc1c23	10.0	72.6*	-5.0	1.8	-7.1	6.0	20.4	.
Cc1ccc(NC(=O)CCNS(=O)(=O)c2ccc3c(c2)CCC(=O)N3)cc1C	4.5	-6.2	-1.3	0.1	-1.1	-9.6	.	.
O=[N+]([O-])c1ccc(/C=N/NC(=S)Nc2ccccc2F)o1	26.6	10.9	6.5	1.7	6.9	2.1	.	.
O=S(=O)(c1cccc2cnccc12)N1CCCNCC1	6.3	59.1*	-1.2	-4.6	.	-6.7	47.0*	65.2*
C/C(Cn1cnc([N+](=O)[O-])n1)=N\NC(=O)c1ccc(F)cc1	47.8	40.2	-0.5	1.6	-3.7	-12.1	.	.
CC(C)c1ccc(OCC(O)CNC(C)c2ccccc2)cc1 (stereo not drawn)	44.1	52.0*	6.6	-5.8	14.9	29.6	23.0	.
COc1ccc(C2CC(c3ccc(Cl)cc3)=NN2c2ccc(S(N)(=O)=O)cc2)cc1 (stereo not drawn)	.	86.8*	4.5	5.6	.	.	14.7	.
